# Compound activity: PubChem, several laboratories
# Rows were chosen to be rich in hits. Some 2.1% of all compounds tested hit in one or more screens of this group.
# TLR4 MyD88 comp – inhibitors of human TLR4-MyD88 binding; HeLa CL3-4 TLR4/MyD88 BLA complementation, FRET ratio; inhibition, % at 8.4 µM; 200,000 tested, 0.18% active; O00206+Q99836; in the data active means inhibition above about 25%;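 further: 0% = vehicle and 100% = reference inhibitor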
# MC4R antagonist – blocks human MC4R cAMP signaling | P32245 | MC4R-expressing cells, MTII-stimulated cAMP, LANCE TR-FRET | inhibition, % at 6.5 µM | 360,000 tested, 0.48% active | AID 540295;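 active means inhibition above its plate's cutoff, the mean of tested wells on that plate plus 3 SD, cut at about 29% in these data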;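 further: 0% = Melanotan II alone and 100% = Melanotan II plus saturating MCL0020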
#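 Test system: U2OS cells stably expressing human melanocortin 4 receptor (MC4R); also added: Melanotan II challenge; compound: 6.5 µM single dose; timing: 30-min compound preincubation, 1-h Melanotan II challenge, 1-h detection, room temperature; signal: Eu-cAMP/anti-cAMP TR-FRET, emission 671 nm; repeats: one well per compound, no replicates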
# beta cell repl – induces beta-cell replication in MIN6 cells. proliferation, % at 10 µM. MIN6 cells proliferation, ATPlite luminescence, 48 h; cells starved in 0.2% serum; 100% = growth in 10% serum. 330,000 tested, 0.29% active. AID 2380;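 active means compounds whose signal lies at least 3.5 SD above the mean of all wells on their plate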;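 further: 0% = DMSO-treated cells in low-serum medium and 100% = 10% serum control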
# NOD2 RIPK2 PPI – inhibitors of human NOD2-RIPK2 interaction; O43353; CHO BLA complementation NOD2-RIPK2, CCF4 ratio; inhibition, % at 4.98 µM; 360,000 tested, 0.38% active; in the data active means inhibition above about 21%;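 further: 0% = vehicle only and 100% = reference blocker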
# MC4R ag barr – human MC4R agonism via beta-arrestin; U2OS MC4R beta-arrestin complementation, luminescence; percent of melanotan II response, DMSO zero; activation, % at 8.9 µM; 360,000 tested, 0.98% active; AID 540308;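 active means activation above a per-plate cutoff, the mean activation of sample wells on that plate plus 3 SD, cut at about 8% in these data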
# TLR9-MyD88 block – TLR9-MyD88 interaction inhibition. CHO BLA complementation TLR9-MyD88, CCF4 FRET ratio. 340,000 tested, 0.21% active. AID 504734. Q9NR96+Q99836. inhibition, % at 4.98 µM;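 active means inhibition above the mean over all tested compounds plus 3 SD, cut at about 21% in these data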;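 further: 0% = DMSO only wells and 100% = clavulanate BLA inhibitor control wells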
# MC4R barr conf – human MC4R beta-arrestin agonism confirmation. U2OS MC4R beta-arrestin recruitment, luminescence; scaled DMSO 0%, Melanotan II 100%. activation, % at 8.9 µM. shares compounds with MC4R ag barr. AID 602192. 2,400 tested, 31% active;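 active means mean activation across replicates above the hit cutoff set in the earlier primary screen, cut at about 8% in these data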
# MOR-DOR barr ag – counter-screen for MC4R agonists: agonists of mu-delta opioid heterodimer; shares compounds with MC4R ag barr; U2OS PathHunter beta-arrestin, beta-gal luminescence; percent of deltorphin B response, DMSO zero; activation, % at 9.2 µM; 2,400 tested, 5.8% active; AID 602194;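 active means mean activation across replicates exceeds the hit threshold derived in the earlier primary screen, cut at about 18% in these data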;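 further: 100% = deltorphin B at 0.9 µM final and 0% = DMSO alone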
# Target sequence (P35372 whole entry, looked up): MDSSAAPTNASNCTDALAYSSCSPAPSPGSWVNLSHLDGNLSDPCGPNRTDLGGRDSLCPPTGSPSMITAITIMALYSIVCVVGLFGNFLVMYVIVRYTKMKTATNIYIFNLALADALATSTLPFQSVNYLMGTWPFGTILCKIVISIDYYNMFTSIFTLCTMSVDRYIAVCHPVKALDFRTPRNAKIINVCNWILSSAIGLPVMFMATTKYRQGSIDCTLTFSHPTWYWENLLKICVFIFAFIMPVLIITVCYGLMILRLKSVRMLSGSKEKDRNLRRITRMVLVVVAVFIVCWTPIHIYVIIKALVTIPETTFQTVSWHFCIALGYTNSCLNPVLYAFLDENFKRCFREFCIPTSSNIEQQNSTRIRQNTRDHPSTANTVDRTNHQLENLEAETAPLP
# Target sequence (P41143 whole entry, looked up): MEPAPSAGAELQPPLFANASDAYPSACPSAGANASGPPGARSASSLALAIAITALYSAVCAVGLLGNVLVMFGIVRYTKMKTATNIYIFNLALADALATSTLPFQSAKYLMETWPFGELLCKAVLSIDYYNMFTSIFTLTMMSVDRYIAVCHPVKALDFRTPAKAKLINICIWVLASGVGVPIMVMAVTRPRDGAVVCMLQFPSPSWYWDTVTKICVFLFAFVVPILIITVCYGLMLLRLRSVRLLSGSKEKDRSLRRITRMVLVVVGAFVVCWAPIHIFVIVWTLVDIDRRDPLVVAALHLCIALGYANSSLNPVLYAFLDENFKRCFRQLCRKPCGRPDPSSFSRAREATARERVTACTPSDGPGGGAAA
# * marks the source's active call; other numbers are inactive results; nt = no result given.
SMILES,TLR4 MyD88 comp,MC4R antagonist,beta cell repl,NOD2 RIPK2 PPI,MC4R ag barr,TLR9-MyD88 block,MC4R barr conf,MOR-DOR barr ag
Cc1ccc(S(=O)(=O)N2CCN(C(=O)CC(C)n3nc(C)c(Cl)c3C)CC2)cc1C (configuration not stated),nt,1.3,1.0,-3.1,-2.8,-7.8,nt,nt
CCCCOc1ccc(SCCCN2CCOCC2)cc1,nt,2.1,nt,-12.3,-1.8,-9.7,nt,nt
O=C(CSc1nnc(COc2ccc(Cl)cc2)o1)N1CCN(c2ccccc2)CC1,3.2,0.2,-3.3,-2.1,-0.6,-0.6,nt,nt
CCOc1ccccc1C(=O)NCC(=O)NCCSc1ccc(Br)cc1,nt,-1.6,nt,-2.8,14.6*,-2.6,1.8,5.0
O=C(COC(=O)c1cccs1)Nc1ccccc1C(F)(F)F,-4.9,-2.4,-2.3,7.2,-3.8,-7.4,nt,nt
CCOc1ccccc1NC(=O)Cn1nnc(-c2ccc(OCC)c(OCC)c2)n1,-6.9,-1.3,-1.7,-6.2,9.7*,-5.9,3.2,4.3
CC1=CC2=NC(=O)/C(=C\c3cccn3CCOc3ccc(C)c(C)c3)C(=N)N2O1,-6.2,-1.9,-2.1,3.6,13.7*,0.4,-2.6,5.2
CCN(CCS(=O)(=O)c1ccc(Cl)cc1)C(=O)Nc1ccc(Cl)cc1,nt,3.0,-1.3,-5.2,-0.4,1.7,nt,nt
O=C(CSc1ccc2nnc(-c3ccccn3)n2n1)Nc1cccc(F)c1,nt,4.2,-2.6,3.1,-3.4,-3.6,nt,nt
Cc1ccc(NC(=O)OCc2cc(-c3ccccc3)on2)cc1,20.7,-4.8,-2.1,-4.7,10.5*,1.1,1.1,5.7
COc1ncccc1C(=O)N1CCCC(C(=O)Nc2cccc(-c3ccc(F)cc3)c2)C1 (configuration not stated),nt,5.0,nt,-3.6,0.9,-1.8,nt,nt
O=C(COc1ccc(-c2ccccc2)cc1)N/N=C/c1cc(O)ccc1Br,-10.4,-0.1,-5.2,9.4,36.5*,-7.3,12.7*,5.1
C/C(=N\NC(=O)CSCc1ccc(Cl)cc1)c1ccc(NC(=O)c2ccccc2)cc1,-0.1,6.7,0.7,0.4,2.3,5.4,nt,nt
O=C(OCc1cc(=O)n2c(n1)sc1ccccc12)c1ccc(O)cc1O,-3.3,-3.4,-0.8,-10.3,16.7*,6.2,0.9,4.7
COc1cc(-c2cc(NC=O)c3ncc(-c4ccc(C(C)=O)cc4)n3c2)cc(OC)c1OC,nt,-0.7,nt,-0.5,25.9*,nt,18.5*,2.1
CCOC(=O)C1CCCCN1C(=O)c1oc2c(Cl)cc(C)cc2c1C (configuration not stated),nt,-1.5,-2.1,-4.6,4.6,4.9,nt,nt
Cc1nn(Cc2ccccc2Cl)c(C)c1C(=O)NCCN1C(=O)S/C(=C\c2ccccc2)C1=O,0.9,-16.3,-2.5,-10.1,20.5*,-3.6,11.7*,4.6
O=C(Nc1ccc(Cl)cc1)OCc1cc(-c2ccccc2Cl)on1,10.0,4.3,-2.2,1.4,11.1*,-8.8,8.6*,4.9
O=C1c2ccccc2S(=O)(=O)c2cc(N3CCC4(CC3)OCCO4)ccc21,nt,nt,-3.9,nt,nt,nt,nt,nt
O=C(CSc1ncnc2c1nnn2-c1ccc(F)cc1)NCc1ccco1,2.7,5.8,4.1,-2.6,1.4,-1.9,nt,nt
Cc1ccc(CNC(=S)Nc2ccc(NS(=O)(=O)c3ccc(C)cc3)cc2)cc1,nt,20.8,-6.8,11.8,0.5,12.6,nt,nt
CC(C)Oc1ccc(C(=O)Nc2ccc(N3CCCC3)cc2)cc1,-10.4,-3.0,-0.2,5.1,7.0,7.0,nt,nt
O=C(CCCc1c[nH]c2ccccc12)NCc1ccccc1C(F)(F)F,nt,-2.0,-1.1,6.7,-0.7,-6.2,nt,nt
CC(C)=C[C@H]1C[C@H](C)[C@H]2CC[C@H](C)c3c(O)c(O[C@H]4OC[C@H](O)[C@@H](O)[C@@H]4O)c(C)c1c32,nt,-4.6,nt,-4.9,12.4*,nt,3.8,1.8
CCOC(=O)Cc1csc(NC(=O)c2sc3nc4ccc(C)cc4cc3c2N)n1,19.2,-4.6,-4.4,-7.6,19.4*,-6.1,1.5,3.6
SMILES,TLR4 MyD88 comp,MC4R antagonist,beta cell repl,NOD2 RIPK2 PPI,MC4R ag barr,TLR9-MyD88 block,MC4R barr conf,MOR-DOR barr ag
COc1cc(/C=N/N=C(/N)c2nonc2N)cc(Br)c1OCc1ccccc1C,-15.2,25.3,-3.7,2.4,15.8*,-1.7,6.4,3.2
Cc1ccc(S(=O)(=O)n2cnc3cc([N+](=O)[O-])ccc32)cc1C,-14.7,4.1,-2.3,-2.5,-1.9,1.9,nt,nt
O=C(c1ccccc1)N1CCN(c2ccc(N3CCOCC3)nn2)CC1,nt,2.7,-3.6,7.2,-4.7,2.2,nt,nt
O=C(NC(=S)NCc1ccc(-c2nc3ccccc3s2)cc1)c1ccco1,-9.9,-2.2,0.0,-3.5,28.1*,3.3,5.9,2.1
O=c1[nH]c2cc3c(cc2cc1CN(CCc1ccccc1)Cc1nnnn1CC1CCCO1)OCO3 (configuration not stated),-9.1,10.4,0.4,10.2,-2.5,4.6,nt,nt
O=C(c1ccccc1O)N1N=C(c2ccccc2)CC1(O)C(F)(F)F (configuration not stated),-4.0,5.1,2.8,2.4,-0.9,-1.8,nt,nt
O=C(CNC(=O)c1ccc(Cl)cc1Cl)OCc1nnc(-c2ccccc2)o1,nt,21.6,-2.0,-6.5,-2.6,0.9,nt,nt
O=C(Cn1nnc2ccccc2c1=O)N[C@@H](Cc1ccccc1)C(=O)O,nt,-2.4,1.3,-6.9,-0.2,-7.0,nt,nt
C[C@H]1CN([C@@H](C)CO)C(=O)CCCn2nncc2CO[C@@H]1CN(C)S(=O)(=O)c1cccc(F)c1,nt,10.6,nt,9.0,-0.1,-4.4,nt,nt
O=C(NCCOc1ccccc1)c1n[nH]c(=O)c2ccccc12,0.4,-0.8,-2.8,-1.3,-2.0,-8.1,nt,nt
Cc1cccc(NC(=S)N/N=C/c2cccc([N+](=O)[O-])c2)c1,16.1,-6.0,-0.3,2.0,-1.6,6.7,nt,nt
Cc1nn(Cc2c(F)c(F)c(F)c(F)c2F)c(C)c1NC(=O)c1cccc(COc2ccccc2Cl)c1,12.4,9.3,-2.2,2.4,17.2*,-2.2,6.3,3.4
CC(C)(C)CC(=O)Nc1cc2c3c(c1)CCN3C(=O)CC2,nt,-2.2,-5.8,18.7,-1.2,-2.2,nt,nt
CCCCCCOc1ccc(N2C(=O)CC(S/C(N)=N/N=C(\C)c3cccs3)C2=O)cc1 (configuration not stated),-1.5,11.6,-2.5,-22.9,21.3*,-8.5,15.0*,2.3
CCCc1cc(=O)oc2cc(OCC(=O)NCCc3c[nH]c4ccccc34)ccc12,nt,4.3,-0.8,7.6,16.8*,-5.3,13.6*,25.4*
Fc1ccc(-c2nnsc2Sc2ccccn2)cc1,4.1,0.6,-3.7,10.9,12.2*,7.4,-1.1,2.8
